Published values of several laboratories.
Each line is one published result; the experiments were not run side by side.
ACHE: Acetylcholinesterase (ACHE, Homo sapiens, UniProt P22303)

CC(C)CC(=O)OC[C@H]1O[C@@](C#N)(c2ccc3c(N)ncnn23)[C@H](O)[C@@H]1O
inhibition (ACHE; enzyme activity, inhibitor; 20 µM): 3%

[2H]c1c([2H])c([C@]2([2H])CCCN2C(=O)C(C)(C)Oc2ccc3cn[nH]c3c2)c([2H])c([2H])c1C([2H])([2H])[2H]
remaining binding (Ephrin type-A receptor 2 (EPHA2, Homo sapiens, UniProt P29317); binding, competition with immobilised ligand; 1 µM): 99%

CCCCC(=O)Nc1ccc(-c2ccc3ncn(CCC)c(=O)c3c2)cn1
remaining binding (Serine/threonine-protein kinase PknB (pknB, Mycobacterium tuberculosis, UniProt P9WI81); binding, competition with immobilised ligand; 0.5 µM): 100%

COc1cc(/C=C/C(=O)O)ccc1OCc1cn(CC(=O)Nc2ccc(C)cc2)nn1
inhibition (ACHE; enzyme activity, inhibitor, Ellman; 40 µM): 46%

CN1C(=O)/C(=N\Nc2ncc(-c3cc4ccccc4oc3=O)s2)c2cc(Cl)ccc21
inhibition (ACHE; enzyme activity, inhibitor, Ellman; 1 µM): 90%

COc1cc(/C=C/C(=O)O)ccc1OCc1cn(CC(=O)Nc2ccccc2[N+](=O)[O-])nn1
inhibition (ACHE; enzyme activity, inhibitor, Ellman; 40 µM): 22.1%

CCc1ccc(N2C(=O)/C(=C3/C(=O)N(C)c4ccc(Cl)cc43)NC2=S)cc1
inhibition (ACHE; enzyme activity, inhibitor, Ellman; 5 µM): 84%

COc1cc(/C=C/C(=O)O)ccc1OCc1cn(CC(=O)Nc2ccccc2C)nn1
inhibition (ACHE; enzyme activity, inhibitor, Ellman; 40 µM): 30.9%

C1CO1.C=O.CC(C)(C)CC(C)(C)c1ccc(O)cc1
inhibition (Mitogen-activated protein kinase 3 (MAPK3, Homo sapiens, UniProt P27361); enzyme activity, inhibitor, ADP detection; 10 µM): 45.2%
